Results as given in ChEMBL document CHEMBL1141219, “Chemoenzymatic synthesis of a series of 4-substituted glutamate analogues and pharmacological characterization at human glutamate transporters subtypes 1-3” (J Med Chem, 2005).

Columns and labels:
Type in all cases: functional, cell-based
[1] = molecular target: T1, Excitatory amino acid transporter 3 (Homo sapiens) (UniProt P43005); assay: Binding affinity to human EAAT3 expressed in HEK293 cells in FMP (FLPR) assay
T1 sequence (whole entry): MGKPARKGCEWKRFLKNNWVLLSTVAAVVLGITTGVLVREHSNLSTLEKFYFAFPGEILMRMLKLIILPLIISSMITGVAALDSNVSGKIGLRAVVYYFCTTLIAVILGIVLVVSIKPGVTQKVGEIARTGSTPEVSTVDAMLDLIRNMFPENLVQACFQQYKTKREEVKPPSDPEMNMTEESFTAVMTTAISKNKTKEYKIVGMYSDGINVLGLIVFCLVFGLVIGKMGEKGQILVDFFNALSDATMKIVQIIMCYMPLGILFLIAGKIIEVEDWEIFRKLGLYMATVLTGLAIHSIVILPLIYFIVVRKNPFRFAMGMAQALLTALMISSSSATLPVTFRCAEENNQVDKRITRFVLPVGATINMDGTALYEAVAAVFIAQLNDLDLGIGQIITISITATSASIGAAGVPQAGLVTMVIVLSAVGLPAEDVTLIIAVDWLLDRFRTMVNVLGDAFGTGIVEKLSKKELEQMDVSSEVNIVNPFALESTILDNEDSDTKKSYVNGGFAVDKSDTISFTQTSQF
Procedure, shortened: (§1)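 HEK293 cells stably expressing the human transporter, seeded on poly-D-lysine plates in DMEM with 10% dialyzed FBS and G-418 for 16–24 h. Cells washed in Krebs buffer (pH 7.4), then loaded with FMP dye for 30 min at 37 °C. Read at room temperature, excitation 530 nm and emission 560 nm, for up to 1 min after substrate addition. Non-substrate inhibitors were preincubated and tested against 30 μM Glu. Seven-concentration curves from maximal responses, duplicate, at least three times.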

[2] = molecular target: Excitatory amino acid transporter 2 (Homo sapiens) (UniProt P43004); assay: Binding affinity to human EAAT2 expressed in HEK293 cells in FMP (FLPR) assay; procedure, shortened: as §1
[3] = molecular target: Excitatory amino acid transporter 1 (Homo sapiens) (UniProt P43003); assay: Binding affinity to human EAAT1 expressed in HEK293 cells in FMP (FLPR) assay; procedure, shortened: as §1
Excitatory amino acid transporter 1 (Homo sapiens), sequence (P43003 whole entry): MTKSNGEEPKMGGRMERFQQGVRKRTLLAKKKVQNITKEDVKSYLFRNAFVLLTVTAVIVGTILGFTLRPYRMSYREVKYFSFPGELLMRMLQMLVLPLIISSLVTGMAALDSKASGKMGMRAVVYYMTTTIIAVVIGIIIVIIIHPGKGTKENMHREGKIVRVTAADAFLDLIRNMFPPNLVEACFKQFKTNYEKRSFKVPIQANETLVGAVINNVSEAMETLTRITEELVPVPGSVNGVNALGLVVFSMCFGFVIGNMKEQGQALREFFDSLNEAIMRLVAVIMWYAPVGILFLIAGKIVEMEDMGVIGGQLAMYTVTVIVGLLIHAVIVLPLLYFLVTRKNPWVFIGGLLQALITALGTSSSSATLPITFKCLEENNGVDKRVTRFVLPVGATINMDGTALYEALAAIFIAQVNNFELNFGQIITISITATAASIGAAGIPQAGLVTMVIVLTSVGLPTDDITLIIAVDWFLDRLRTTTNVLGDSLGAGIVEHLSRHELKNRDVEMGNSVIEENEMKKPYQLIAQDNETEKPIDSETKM

Excitatory amino acid transporter 2 (Homo sapiens), sequence (P43004 whole entry): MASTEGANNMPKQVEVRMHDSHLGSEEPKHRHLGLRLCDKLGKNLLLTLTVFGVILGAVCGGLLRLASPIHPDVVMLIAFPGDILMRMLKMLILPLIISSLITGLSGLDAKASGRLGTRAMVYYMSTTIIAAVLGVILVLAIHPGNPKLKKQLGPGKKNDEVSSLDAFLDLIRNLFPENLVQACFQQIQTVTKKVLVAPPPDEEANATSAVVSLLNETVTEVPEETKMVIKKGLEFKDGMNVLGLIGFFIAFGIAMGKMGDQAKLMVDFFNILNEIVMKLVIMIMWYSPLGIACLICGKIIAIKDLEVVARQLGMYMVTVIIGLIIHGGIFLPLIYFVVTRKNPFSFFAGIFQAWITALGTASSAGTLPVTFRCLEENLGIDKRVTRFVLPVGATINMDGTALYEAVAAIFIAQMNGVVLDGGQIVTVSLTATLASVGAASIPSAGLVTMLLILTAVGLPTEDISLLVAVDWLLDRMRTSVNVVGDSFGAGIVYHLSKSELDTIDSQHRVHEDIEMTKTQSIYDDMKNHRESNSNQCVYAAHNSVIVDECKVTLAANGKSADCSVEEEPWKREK

SMILES | pKm [1] | pKm [2] | pKm [3]
N[C@@H](C[C@H](O)C(=O)O)C(=O)O | 4.16 | 4.21 | 4.06
C[C@H](C[C@H](N)C(=O)O)C(=O)O | – | – | 4.92
N[C@@H](C[C@@H](O)C(=O)O)C(=O)O | 3 | 3 | 3
N[C@@H](CCC(=O)O)C(=O)O | 4.61 | 4.69 | 5.04
